Assay outcomes (PubChem)
LEDGF integ inh – blocks HIV-1 LEDGF/p75-dependent DNA integration; TR-FRET IN-LEDGF/p75 DNA integration, Eu/Cy5; inhibition, % at 3.7 µM; 370,000 compounds, 0.64% hits;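 active = inhibition above the screen-wide mean plus 3 SD, cut at about 13% in these data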;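 also: signal is the Cy5 over europium emission ratio at 671 and 618 nm; 0% = plate median of compound wells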
UHRF1 MBD2 ctr – blocks human UHRF1 binding to methylated DNA; 370,000 compounds, 0.75% hits; Q96T88; UHRF1 binding to methylated oligo, TR-FRET; AID 687016; inhibition, % at 4.4 µM;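 also: UHRF1 SRA domain binding a hemimethylated CpG hairpin DNA probe; 0% = median of test compound wells and 100% = reference inhibitor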
SIAE inh – blocks human sialic acid acetylesterase. Q9HAT2. SIAE FP-Rh probe binding, fluorescence polarization. inhibition, % at 9.66 µM. 370,000 compounds, 0.69% hits. AID 1053197;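 active = inhibition above a cutoff: mean of compounds within the control limits plus 3 SD of those, cut at about 17% in these data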;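 also: 0% = plate median of compound wells and 100% = probe without SIAE protein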
Target sequence (Q9HAT2 whole entry, looked up): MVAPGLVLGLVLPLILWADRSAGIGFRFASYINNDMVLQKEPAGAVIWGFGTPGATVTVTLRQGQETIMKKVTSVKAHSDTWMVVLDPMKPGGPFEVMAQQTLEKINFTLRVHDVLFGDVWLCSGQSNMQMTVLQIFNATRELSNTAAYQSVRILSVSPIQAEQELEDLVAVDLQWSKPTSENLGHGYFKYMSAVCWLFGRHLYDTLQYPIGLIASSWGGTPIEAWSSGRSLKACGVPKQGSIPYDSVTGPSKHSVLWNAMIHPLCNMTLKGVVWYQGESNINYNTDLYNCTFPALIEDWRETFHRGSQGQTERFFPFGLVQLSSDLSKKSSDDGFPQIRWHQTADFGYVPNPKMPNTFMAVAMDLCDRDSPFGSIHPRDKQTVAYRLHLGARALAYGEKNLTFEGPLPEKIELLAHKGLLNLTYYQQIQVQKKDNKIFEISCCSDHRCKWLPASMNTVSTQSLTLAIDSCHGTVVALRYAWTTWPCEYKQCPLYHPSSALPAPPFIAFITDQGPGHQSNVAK
MBD2 DNA inh – inhibitors of human MBD2 binding to methylated oligonucleotide | Q9UBB5 | TR-FRET | inhibition, % at 4.4 µM | 370,000 compounds, 0.31% hits; in the data active = inhibition above about 13%
TDP2 absorb – TDP2 (human) inhibition, absorbance primary screen. O95551. recombinant TDP2, T5PNP hydrolysis, p-nitrophenol absorbance 415 nm. inhibition, % at 12.8 µM. 370,000 compounds, 0.34% hits. AID 720702;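 active = inhibition above the mean of all tested compounds plus 3 SD, set per campaign, cut at about 25% in these data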;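 also: 0% = DMSO with enzyme and 100% = buffer with substrate but no TDP2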
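Evaluation: % inhibition relative to enzyme-containing and enzyme-free wells. Material: recombinant human TDP2. Benchmarks: enzyme-free and DMSO wells. Timing: enzyme reaction with compound for 2 h at 37 °C. Compound dosing: 12.8 µM only. Measured by: p-Nitrophenol epi absorbance. Reagent: T5PNP substrate at 5 mM, a TopII-DNA adduct mimic. Replication: single well per compound.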
PRMT1 FP inh – blocks human protein arginine methyltransferase 1 | recombinant PRMT1, activity-based probe fluorescence polarization | 370,000 compounds, 1.3% hits | AID 652257 | inhibition, % at 2.79 µM;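 active = inhibition above about 21% made by adding two undisclosed values, limit read from the data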
UHRF1 DNA bind – counter-screen for MBD2 inhibitors: human UHRF1 methylated DNA binding inhibitors; shares compounds with MBD2 DNA inh; UHRF1 binding to methylated oligonucleotide, TR-FRET; inhibition, % at 4.4 µM; 1,000 compounds, 25% hits; AID 720530;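 also: UHRF1 SRA domain binding a labeled hemimethylated CpG hairpin DNA; 0% = vehicle only and 100% = reference inhibitor with vehicle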
MBD2 confirm – MBD2-DBD methyl-DNA binding inhibition, TR-FRET confirmation. shares compounds with MBD2 DNA inh. inhibition, % at 4.4 µM. TR-FRET MBD2-DBD binding to methylated oligonucleotide. AID 720531. 1,000 compounds, 26% hits; in the data active = inhibition above about 14%
Numbers without * were called inactive; · = no result shown. Compounds with a hit are over-represented: about 3.3% of the library has one in this group of screens. Rule as the data show it, unless noted: active = inhibition above about 21%; inactive = the rest.

SMILES | LEDGF integ inh | UHRF1 MBD2 ctr | SIAE inh | MBD2 DNA inh | TDP2 absorb | PRMT1 FP inh | UHRF1 DNA bind | MBD2 confirm
COC(=O)c1ccc(OC)c(CSc2nnc(COc3ccc(Cl)cc3)o2)c1 | 1 | 0 | -8 | 14* | -7 | -1 | 7 | 4
O=C(c1cccc(NS(=O)(=O)c2ccccc2)c1)N1CCCC1 | 0 | -1 | 5 | 1 | 6 | 3 | · | ·
CCC(CO)Nc1cccc2c1S(=O)(=O)N(Cc1cn(Cc3ccc(C(F)(F)F)cc3)nn1)Cc1ccccc1O2 (stereo not drawn) | 4 | 9 | 1 | 7 | -2 | 1 | · | ·
COc1ccc(-n2c(SCC(=O)Nc3cc(C)c(NC(=O)c4ccccc4)cc3OC)nnc2-c2ccco2)cc1 | 3 | 2 | -6 | -2 | -15 | 4 | · | ·
O=C(CSc1nnnn1-c1cccc2ccccc12)Nc1ccc(C(=O)O)cc1 | 4 | 0 | 0 | 3 | -2 | -2 | · | ·
COc1ccc(N=C2S/C(=C\c3ccco3)C(=O)N2CC(C)C)cc1 | -3 | 2 | 2 | -4 | -1 | 1 | · | ·
O=C(NCCN1CCN(C(=O)c2ccc(F)cc2)CC1)c1ccc(F)cc1 | 0 | 0 | 2 | 14* | 2 | -5 | 11 | 3
COc1cc(/C=C2\SC(c3ccc(C)cc3)=NC2=O)cc(OC)c1O | -3 | -5 | -8 | -4 | 7 | 17 | · | ·
CC(=O)c1cccc(OCC(=O)N(C)CC(=O)NCc2ccco2)c1 | 30* | 49* | 4 | 22* | -7 | 9 | 43* | 18*
NC(=O)COC(=O)c1cc(Cl)cc(Cl)c1N | -9 | 5 | 2 | 32* | -12 | 8 | 3 | 2
C[C@H]1[C@@H](OC(=O)Nc2ccccc2F)CC[C@@]23CCCN2C(=O)CCC[C@@H]13 | 0 | -1 | -3 | -4 | 2 | -2 | · | ·
Cc1ccc(C(=O)N2CCN(C(=O)CN3CCOCC3)C2)cc1 | 1 | 17 | 2 | 14* | 2 | -1 | 7 | 4
Cc1ccc(S(=O)(=O)N2CCCC2C(=O)N2CCN(c3ccccc3)CC2)cc1 (stereo not drawn) | 0 | -3 | -5 | -1 | 4 | -2 | · | ·
COc1ccc2c(c1OC)c(=O)n1c3ccc(OC(C)C(=O)NCCN4CCOCC4)cc3c3ccnc2c31 (stereo not drawn) | -1 | 43* | -13 | 36* | -4 | -3 | 52* | 50*
CC1(C)CC(=O)C2=C(C1)NC1=C(C(=O)c3ccccc31)C2c1ccccc1 (stereo not drawn) | -5 | -8 | 12 | -6 | 2 | 13 | · | ·
CCCc1nc2c3ccccc3ccn2c1Cc1ccc(OC)cc1C | 4 | 26* | -6 | 16* | -3 | 8 | 10 | 6
CCOC(=O)c1ccc(NC(=O)NC2CCN(CC(=O)NCc3ccc4c(c3)OCO4)CC2)cc1 | 1 | 3 | 2 | 19* | -2 | 2 | 8 | 4
CC(C)(C)C1CCc2onc(C(=O)NCc3ccc(F)cc3)c2C1 (stereo not drawn) | 1 | 17 | -1 | 17* | -12 | 3 | 2 | 2
COc1cc(C(=O)NC2CCN(C)CC2)ccc1Nc1ncc2c(n1)N(C1CCCCC1)CCC(=O)N2C | 3 | 37* | -4 | 24* | -17 | 0 | 30* | 28*
O=C(OCc1cc(=O)n2c(n1)sc1ccccc12)c1ccc2c(=O)n3c(nc2c1)CCC3 | 7 | 39* | -5 | 22* | 0 | 4 | 27* | 22*
C=CCN1C(=O)[C@@H](CC(=O)NCCc2ccccc2OC)[C@]2(C(=O)OCC)CCCCC/C=C/12 | -2 | 0 | -2 | 2 | 7 | 0 | · | ·
COc1ccc(CN(C)CC#Cc2ccccc2)c(OC)c1 | -1 | 2 | 4 | -1 | 3 | 0 | · | ·
Cc1nn2c(-c3ccc(Cl)cc3)nnc2s1 | 0 | -16 | 3 | 14* | 3 | 0 | 4 | 5
CCCCC(=O)Nc1ccc(N2CCN(c3ccc(F)cc3)CC2)cc1 | 6 | 4 | 7 | 34* | 1 | 0 | 3 | 2
CCOc1ccc(-n2c(SCC(=O)Nc3ccc4c(c3)c3ccccc3n4CC)nnc2-c2cccnc2)cc1 | 3 | 0 | -2 | -3 | 0 | 1 | · | ·
SMILES | LEDGF integ inh | UHRF1 MBD2 ctr | SIAE inh | MBD2 DNA inh | TDP2 absorb | PRMT1 FP inh | UHRF1 DNA bind | MBD2 confirm
Cn1cc(/C=C2/SC(=O)N(CC(=O)Nc3ccc4c(c3)OCO4)C2=O)c2ccccc21 | 0 | -3 | -7 | -3 | 2 | -3 | · | ·
CCCc1nc2ccc(C)cn2c1Cc1ccsc1 | -2 | 22* | 0 | 16* | 3 | 9 | 10 | 7
COc1ccc(S[C@]2(C(=O)N3CCCC3)CC(=O)N(C(=O)CCc3ccccc3)[C@@H]2c2ccc(OC)cc2)cc1 | -4 | 1 | -8 | 5 | 7 | 10 | · | ·
CC(Sc1nnnn1C)C(=O)Nc1nc(-c2ccc(F)c(F)c2)cs1 (stereo not drawn) | 11 | 27* | -6 | 18* | -2 | 8 | 2 | 4
Cn1cccc1C(=O)N1CCN(S(=O)(=O)c2ccccc2F)CC1 | 0 | 0 | -4 | -2 | 0 | 3 | · | ·
Oc1oc(-c2ccccc2)nc1/C=N/c1ccccn1 | 0 | 0 | -8 | 1 | 2 | -1 | · | ·
Cc1ccccc1-c1nc2ccccc2c(=O)n1/N=C/c1ccc([N+](=O)[O-])cc1 | 7 | 1 | 4 | 15* | -10 | -7 | -1 | 1
Nc1ncc(C(=O)O)c(-c2ccccc2)n1 | -1 | 2 | -1 | 37* | -2 | -2 | 6 | 2
COc1cccc(NC(=O)Nc2nnc(Cc3ccc(F)cc3)s2)c1 | 6 | 0 | 1 | 34* | -8 | -5 | 6 | 5
COc1cc2c(cc1OC)-c1c(OC)c(OC)cc3ccnc(c13)C2=O | -2 | 37* | 0 | 33* | 6 | 4 | 53* | 46*
CC(C)CNc1ccc2c(c1)OC[C@H](C)NS2(=O)=O | 3 | 21* | -1 | 13* | -8 | 0 | 11 | 4
C=CCN1[C@H](CO)[C@H](c2ccc(C#CC3(O)CCCC3)cc2)[C@@H]1C#N | 3 | 19 | 8 | 14* | 10 | 4 | 5 | 11
C=C(C)C(=O)Nc1cccc(C2=NOC3(C2)C[C@@H](C(N)=O)N(C(=O)CCCCC)C3)c1 (stereo partly drawn) | 41* | 90* | 1 | 44* | 10 | 5 | 100* | 82*
